Data as given in ChEMBL document CHEMBL4308909, “Synthesis, Antioxidant Activity and Cytotoxicity of N-Functionalized Organotellurides” (Bioorg Med Chem, 2019).
≈ marks a conversion by molar mass, not a printed value. Calls of active or inactive are those of the source. No cut-off for these calls is given here.

How the values were obtained:
[1] = Antioxidant activity assessed as ferric ion reducing activity by measuring trolox equivalents after 40 mins by FRAP assay; format: functional
Method in brief: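 Samples at several concentrations incubated with reagent at 37 °C for 40 min in the dark, absorbance read at 593 nm. Expressed as trolox equivalent antioxidant capacity. Quercetin reference.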

[2] = Antioxidant activity of the compound assessed as DPPH radical scavenging activity after 30 mins by spectrophotometric method; format: functional
Method in brief: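 Methanolic DPPH (130 μmol L⁻¹ before mixing, 1:1 with sample) mixed with methanolic samples at several concentrations, 30 min at room temperature in the dark, absorbance at 517 nm. Percent scavenging calculated against a methanol-plus-DPPH control. IC50 from linear regression, triplicate. Quercetin reference.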

L929 [3] = assay: Cytotoxicity against mouse L929 cells assessed as reduction in cell viability at 1.9 to 15.6 ug/ml after 24 hrs by neutral red staining-based spectrophotometric analysis; conditions: l929, 24 h
Method in brief: (§1)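 L929 fibroblasts grown in DMEM with 2 mM L-glutamine, 10% FBS, penicillin/streptomycin, 37 °C, 5% CO₂. Cells seeded at 2.5 × 10⁵ cells ml⁻¹ and treated after 24 h with 1.95–15.625 μg mL⁻¹ for 24 h (DMSO ≤1.5% final). Neutral red (40 μg mL⁻¹) for 3 h, fixed, dye extracted with ethanol/acetic acid, read at 540 nm. Compared with negative control by Tukey's test.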

L929 [4] = assay: Cytotoxicity against mouse L929 cells assessed as reduction in cell viability at 3.9 to 15.6 ug/ml after 24 hrs by neutral red staining-based spectrophotometric analysis; conditions: l929, 24 h; method in brief: as §1
L929 [5] = assay: Cytotoxicity against mouse L929 cells assessed as reduction in cell viability at 1.9 ug/ml after 24 hrs by neutral red staining-based spectrophotometric analysis; conditions: l929, 24 h; method in brief: as §1
[6] = Antioxidant activity assessed as ABTS radical scavenging activity after 16 hrs by spectrophotometric analysis; format: functional
Method in brief: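 ABTS radical cation generated from ABTS (7 mmol L⁻¹) plus potassium persulfate (140 mmol L⁻¹), 16 h at room temperature in the dark, diluted in ethanol to absorbance 0.70 at 734 nm. Sample added at several concentrations, read at 734 nm after 6 min. Trolox calibration curve (20–600 μmol L⁻¹) in ethanol, results in mmol TE g⁻¹. Quercetin reference.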

In the case of C/C(=N\O)c1ccc([Te]CCCO)cc1, the Activity [1] is reported as “inactive”, the IC50 [2] is reported as 13.06 µg/mL and the Activity (L929 [3]) is reported as “Non-Toxic”.

With CCCC[Se]c1ccc(C(C)N)cc1 (centres undefined) the IC50 [2] was over 100 µg/mL.

With CCCC[Te]c1cccc(/C(C)=N/O)c1 the Activity (L929 [4]) was “Toxic”, the Activity (L929 [5]) was “Non-Toxic” and the Activity [1] was “Active”. The IC50 [2] was 5.12 µg/mL and the Activity [6] was “Active”.

With O=c1c(O)c(-c2ccc(O)c(O)c2)oc2cc(O)cc(O)c12 [QUERCETIN] the Activity [1] was “Active”, the IC50 [2] was 2.54 µg/mL (≈ 8.4 µM) and the Activity [6] was “Active”.

For CCCCNC(C)c1ccc([Te]CCCC)cc1 (centres undefined), the Activity (L929 [4]) was “Non-Toxic”, the Activity [1] was “inactive” and the IC50 [2] was 8.63 µg/mL. The Activity [6] was “inactive”.

In the case of CCCC[Te]c1cccc(C(C)N)c1 (centres undefined), the Activity (L929 [4]) is reported as “Toxic”, the Activity (L929 [5]) is reported as “Non-Toxic” and the Activity [1] is reported as “Active”. The IC50 [2] was 19.22 µg/mL and the Activity [6] was “Active”.

With C=CCNC(C)c1ccc([Te]CCCC)cc1 (centres undefined) the IC50 [2] was over 100 µg/mL.

Work on CCCC[Se]c1ccc(C(C)NCC(C)C)cc1 (centres undefined) yielded an IC50 [2] of over 100 µg/mL.

CCCC[Se]c1cccc(C(C)N)c1 (centres undefined) showed an IC50 [2] of over 100 µg/mL.

With CCCC[Te]c1ccc(/C(C)=N/N)cc1 the IC50 [2] was 5.08 µg/mL and the Activity (L929 [3]) was “Non-Toxic”.

With CCCC[Te]c1ccc(C(C)NCC(C)C)cc1 (centres undefined) the Activity (L929 [4]) was “Non-Toxic”, the Activity [1] was “inactive” and the IC50 [2] was 12.49 µg/mL. For the same molecule, the Activity [6] was “inactive”.

With CCCC[Te]c1ccc(C(C)N)cc1 (centres undefined) the Activity (L929 [4]) was “Toxic”, the Activity (L929 [5]) was “Non-Toxic” and the Activity [1] was “Active”. The IC50 [2] was 12.07 µg/mL and the Activity [6] was “Active”.

In the case of CCCC[Te]c1ccc(C(C)NCc2ccccc2)cc1 (centres undefined), the Activity (L929 [4]) is reported as “Non-Toxic”, the Activity [1] is reported as “inactive” and the IC50 [2] is reported as 11.41 µg/mL. The Activity [6] was “inactive”.

For CCCC[Te]c1ccc(/C(C)=N/O)cc1, the Activity (L929 [4]) was “Toxic”, the Activity (L929 [5]) was “Non-Toxic” and the Activity [1] was “Active”. The IC50 [2] was 7.79 µg/mL and the Activity [6] was “Active”.
